Data as given in ChEMBL document CHEMBL1155465, “"Viologen" dendrimers as antiviral agents: the effect of charge number and distance” (J Med Chem, 2010).
Values after ≈ are worked out from the molar mass of the structure shown. Active and inactive are the calls of the source. No cut-off for these calls is given here.

Tests used:
[1] = tested on: Human immunodeficiency virus 1; assay: Antiviral activity against HIV1 NL4-3 pseudotyped with VSV-G envelope infected in human C8166 cells assessed as inhibition of GFP expression after 48 hrs by flow cytometry; format: functional, organism-based
Method in brief: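 VSV-G-pseudotyped (env-deficient) GFP-encoding NL4.3 taken from transfection supernatant at 60 h and clarified at 450g for 10 min. Used to infect 3 × 10⁴ C8166 cells (RPMI 1640, 10% FCS) with graded compound concentrations. GFP expression read by flow cytometry 48 h post-infection, with the no-compound infection control set as 100%.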

[2] = tested on: Human immunodeficiency virus 2; assay: Antiviral activity against HIV2 ROD infected in human A72 Jurkat cells assessed as inhibition of GFP expression after 48 hrs by flow cytometry; format: functional, organism-based; conditions: Human immunodeficiency virus 2, ISOLATE ROD
Method in brief: (§1)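 Acutely infected A72 Jurkat cells. EC50 (μg/mL) is the concentration giving 50% inhibition of GFP expression relative to drug-free infection. CC50 is 50% reduction in cell viability. SI = CC50/EC50. Mean ± SD of ≥2 experiments.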

[3] = Cytotoxicity against human MT4 cells after 5 days by MTT assay; format: cell-based
Method in brief: (§2)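 MT-4 cells in RPMI 1640 with 10% heat-inactivated FCS, 2 mM L-glutamine, 0.1% bicarbonate and gentamicin, seeded at 6 × 10⁵ cells/mL final with virus or mock infection. Viability read by MTT after 5 days at 540 and 690 nm, using the median OD of three wells. CC50 is 50% loss of mock-infected OD540. EC50 is 50% inhibition of virus-induced CPE. SI = CC50/EC50. Mean ± SD of ≥2 experiments.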

Sindbis virus = assay: Antiviral activity against Sindbis virus infected in african green monkey Vero cells assessed as inhibition of virus-induced cytopathicity; format: functional, organism-based
[4] = Selectivity index, ratio of CC50 for human Jurkat A72 cells to EC50 for HIV1 3B; format: toxicity, cell-based; method in brief: as §1
[5] = tested on: Human immunodeficiency virus 2; assay: Antiviral activity against HIV2 ROD infected in human MT4 cells after 5 days by MTT assay; format: functional, organism-based; conditions: Human immunodeficiency virus 2, ISOLATE ROD, MT4, 120 h; method in brief: as §2
[6] = tested on: Vesicular stomatitis virus; assay: Antiviral activity against VSV infected in human HeLa cell assessed as inhibition of virus-induced cytopathicity; format: functional, organism-based
Punta Toro virus = assay: Antiviral activity against Punta Toro virus infected in african green monkey Vero cells assessed as inhibition of virus-induced cytopathicity; format: functional, organism-based
[7] = Cytotoxicity against human E6SM cells by MTT assay; format: cell-based
[8] = tested on: Human immunodeficiency virus; assay: Antiviral activity against HIV SO6141 infected in human MT4 cells after 5 days by MTT assay; format: functional, organism-based; conditions: Human immunodeficiency virus 1, SO6141, MT4, 120 h; method in brief: as §2
[9] = tested on: Vesicular stomatitis virus; assay: Antiviral activity against VSV infected in human E6SM cell assessed as inhibition of virus-induced cytopathicity; format: functional, organism-based
[10] = tested on: Human immunodeficiency virus 1; assay: Antiviral activity against HIV1 3B infected in human MT4 cells after 5 days by MTT assay; format: functional, organism-based; conditions: Human immunodeficiency virus 1, 3B, MT4, 120 h; method in brief: as §2
[11] = tested on: Human immunodeficiency virus; assay: Antiviral activity against HIV S07 infected in human A72 Jurkat cells assessed as inhibition of GFP expression after 48 hrs by flow cytometry; format: functional, organism-based; conditions: Human immunodeficiency virus 1, S07, Jurkat; method in brief: as §1
[12] = Cytotoxicity against human HeLa cells by MTT assay; format: cell-based
Reovirus sp. = assay: Antiviral activity against Reovirus infected in african green monkey Vero cells assessed as inhibition of virus-induced cytopathicity; format: functional, organism-based
[13] = tested on: Respiratory syncytial virus; assay: Antiviral activity against RSV infected in human HeLa cell assessed as inhibition of virus-induced cytopathicity; format: functional, organism-based
[14] = tested on: Human immunodeficiency virus; assay: Antiviral activity against HIV S067 infected in human A72 Jurkat cells assessed as inhibition of GFP expression after 48 hrs by flow cytometry; format: functional, organism-based; conditions: Human immunodeficiency virus 1, S067, Jurkat; method in brief: as §1
[15] = tested on: Human immunodeficiency virus 1; assay: Antiviral activity against HIV1 3B infected in human MT4 cells assessed as time-of-addition prolongation at 100 ug/ml after 31 hrs post infection by ELISA; format: functional
Method in brief: (§3)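 Time-of-addition: MT-4 cells infected with HIV-1 IIIB at moi 0.5 for a 1 h adsorption, then plated at 45000 cells/well at 37 °C. Compound added at 0, 1, 2, 3, 4, 5, 6, 7, 8, 24 or 25 h post-infection. Supernatant p24 antigen measured by ELISA at 31 h post-infection.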

[16] = tested on: Human immunodeficiency virus; assay: Antiviral activity against HIV S056 infected in human A72 Jurkat cells assessed as inhibition of GFP expression after 48 hrs by flow cytometry; format: functional, organism-based; conditions: Human immunodeficiency virus 1, S056, Jurkat; method in brief: as §1
[17] = tested on: Human immunodeficiency virus 1; assay: Antiviral activity against HIV1 3B infected in human A72 Jurkat cells assessed as inhibition of GFP expression after 48 hrs by flow cytometry; format: functional, organism-based; conditions: Human immunodeficiency virus 1, 3B; method in brief: as §1
[18] = tested on: Human immunodeficiency virus 1; assay: Antiviral activity against HIV1 NL4-3 infected in human A72 Jurkat cells assessed as inhibition of GFP expression after 48 hrs by flow cytometry; format: functional, organism-based; conditions: Human immunodeficiency virus 1, NL4-3, Jurkat; method in brief: as §1
[19] = Selectivity index, ratio of CC50 for human PBMC to EC50 for HIV1 3B
Method in brief: (§4)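 PBMCs infected with HIV-1 IIIB and cultured with a range of compound concentrations. EC50 is 50% inhibition of supernatant p24 core antigen (ELISA) relative to drug-free culture. CC50 is 50% reduction in cell viability. SI = CC50/EC50. Mean ± SD of ≥2 experiments.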

Vaccinia virus = assay: Antiviral activity against Vaccina virus infected in human E6SM cell assessed as inhibition of virus-induced cytopathicity; format: functional, organism-based; conditions: Orthopoxvirus vaccinia
Human alphaherpesvirus 1 [20] = assay: Antiviral activity against TK-deficient acyclovir-resistant HSV1 KOS infected in human E6SM cell assessed as inhibition of virus-induced cytopathicity; format: functional, organism-based; conditions: Human alphaherpesvirus 1, KOS
Human alphaherpesvirus 1 [21] = assay: Antiviral activity against HSV1 KOS infected in human E6SM cell assessed as inhibition of virus-induced cytopathicity; format: functional, organism-based; conditions: Human alphaherpesvirus 1, KOS
[22] = tested on: Simian immunodeficiency virus; assay: Antiviral activity against SIV MAC251 infected in human MT4 cells after 5 days by MTT assay; format: functional, organism-based; conditions: MAC251, MT4, 120 h; method in brief: as §2
[23] = tested on: Human immunodeficiency virus 1; assay: Antiviral activity against HIV1 3B infected in human PBMC assessed as inhibition of viral p24 antigen production by ELISA; format: functional, organism-based; conditions: Human immunodeficiency virus 1, 3B; method in brief: as §4
[24] = tested on: Human immunodeficiency virus; assay: Antiviral activity against AZT-resistant HIV infected in human A72 Jurkat cells assessed as inhibition of GFP expression after 48 hrs by flow cytometry; format: functional, organism-based; conditions: Human immunodeficiency virus 1, Jurkat; method in brief: as §1
[25] = Cytotoxicity against human Jurkat A72 cells by MTT assay; format: cell-based; method in brief: as §1
[26] = Cytotoxicity against human PBMC after 5 days by MTT assay; format: cell-based; method in brief: as §4
Human alphaherpesvirus 2 = assay: Antiviral activity against HSV2 G infected in human E6SM cell assessed as inhibition of virus-induced cytopathicity; format: functional, organism-based; conditions: Human alphaherpesvirus 2, strain G
[27] = Cytotoxicity against african green monkey Vero cells by MTT assay; format: cell-based; conditions: chlorocebus sabaeus
[28] = Selectivity index, ratio of CC50 for human MT4 cells to EC50 for HIV1 3B; format: toxicity, cell-based; conditions: read-out: Ratio CC50/EC50; method in brief: as §2
Human respirovirus 3 = assay: Antiviral activity against Parainfluenza virus 3 infected in african green monkey Vero cells assessed as inhibition of virus-induced cytopathicity; format: functional, organism-based; conditions: Human respirovirus 3, Vero
[29] = tested on: Human immunodeficiency virus 1; assay: Antiviral activity against HIV1 3B infected in human MT4 cells assessed as time-of-addition prolongation at 0.5 ug/ml after 31 hrs post infection by ELISA; format: functional; method in brief: as §3
[30] = tested on: Human immunodeficiency virus 1; assay: Antiviral activity against HIV1 3B infected in human MT4 cells assessed as time-of-addition prolongation at 2 ug/ml after 31 hrs post infection by ELISA; format: functional; method in brief: as §3

CC[n+]1ccc(-c2cc[n+](Cc3cc(Cc4ccc(-c5cc[n+](Cc6cc(C[n+]7ccc(-c8cc[n+](Cc9cc(C[n+]%10ccc(-c%11cc[n+](CC)cc%11)cc%10)cc(C[n+]%10ccc(-c%11cc[n+](CC)cc%11)cc%10)c9)cc8)cc7)cc(C[n+]7ccc(-c8cc[n+](Cc9cc(C[n+]%10ccc(-c%11cc[n+](CC)cc%11)cc%10)cc(C[n+]%10ccc(-c%11cc[n+](CC)cc%11)cc%10)c9)cc8)cc7)c6)cc5)cc4)cc(C[n+]4ccc(-c5cc[n+](CC)cc5)cc4)c3)cc2)cc1.F[P-](F)(F)(F)(F)F.F[P-](F)(F)(F)(F)F.F[P-](F)(F)(F)(F)F.F[P-](F)(F)(F)(F)F.F[P-](F)(F)(F)(F)F.F[P-](F)(F)(F)(F)F.F[P-](F)(F)(F)(F)F.F[P-](F)(F)(F)(F)F.F[P-](F)(F)(F)(F)F.F[P-](F)(F)(F)(F)F.F[P-](F)(F)(F)(F)F.F[P-](F)(F)(F)(F)F.F[P-](F)(F)(F)(F)F.F[P-](F)(F)(F)(F)F.F[P-](F)(F)(F)(F)F.F[P-](F)(F)(F)(F)F.F[P-](F)(F)(F)(F)F
inhibition [1]: Dose-dependent effect
EC50 [2]: 21.5 µg/mL
CC50 at 120 h [3]: 19700 nM
EC50 (Sindbis virus): > 50 µg/mL
selectivity ratio ([4]; read-out: Ratio CC50/EC50): 149
EC50 [5]: > 19700 nM
EC50 [6]: > 50 µg/mL
EC50 (Punta Toro virus): > 50 µg/mL
MCC [7]: > 50 µg/mL
EC50 [8]: ≥ 1550 nM
EC50 [9]: > 50 µg/mL
EC50 [10]: 260 nM
EC50 [11]: < 0.2 µg/mL
MCC [12]: > 50 µg/mL
EC50 (Reovirus sp.): > 50 µg/mL
EC50 [13]: 50 µg/mL
EC50 [14]: < 0.2 µg/mL
Time [15]: 1 h
EC50 [16]: < 2 µg/mL
EC50 [17]: 0.685 µg/mL
EC50 [18]: < 0.2 µg/mL
Ratio CC50/EC50 [19]: 2.5
EC50 (Vaccinia virus): > 50 µg/mL
EC50 (Human alphaherpesvirus 1 [20]): 10 µg/mL
EC50 (Human alphaherpesvirus 1 [21]): 2 µg/mL
EC50 [22]: 460 nM
EC50 [23]: 1.62 µg/mL
EC50 [24]: 5.9 µg/mL
CC50 [25]: 102 µg/mL
CC50 at 120 h [26]: 4.04 µg/mL
EC50 (Human alphaherpesvirus 2): 10 µg/mL
MCC [27]: > 50 µg/mL
selectivity ratio [28]: 75.8
EC50 (Human respirovirus 3): > 50 µg/mL

Cc1cn([C@H]2C[C@H](N=[N+]=[N-])[C@@H](CO)O2)c(=O)[nH]c1=O [ZIDOVUDINE]
Time [29]: 5 h

c1cc(CN2CCCNCCNCCCNCC2)ccc1CN1CCCNCCNCCCNCC1
inhibition [1]: inactive

Cc1ccnc2c1NC(=O)c1cccnc1N2C1CC1 [NEVIRAPINE]
EC50 [2]: > 2 µg/mL
selectivity ratio [4]: > 250
EC50 [11]: 0.012 µg/mL (≈ 0.0451 µM)
EC50 [14]: 0.016 µg/mL (≈ 0.0601 µM)
EC50 [16]: < 0.2 µg/mL
EC50 [17]: 0.008 µg/mL (≈ 0.03 µM)
Time [30]: 10 h
EC50 [18]: 0.008 µg/mL (≈ 0.03 µM)
EC50 [24]: 0.005 µg/mL (≈ 0.0188 µM)
CC50 [25]: > 2 µg/mL
